Assay results reported in ChEMBL document CHEMBL1125832, “Synthesis and dopaminergic activity of 3-substituted 1-(aminomethyl)-3,4-dihydro-5,6-dihydroxy-1H-2-benzopyrans: characterization of an auxiliary binding region in the D1 receptor” (J Med Chem, 1991).
pEC50, pKi: −log10 of the molar value.

Key:
D(1A) dopamine receptor [1] = target: T1, D(1A) dopamine receptor (Rattus norvegicus, UniProt P18901); assay: Binding affinity using [125 I] SCH 23982 radioligand competitive binding assay on dopamine receptor D1
T1 sequence (P18901 whole entry): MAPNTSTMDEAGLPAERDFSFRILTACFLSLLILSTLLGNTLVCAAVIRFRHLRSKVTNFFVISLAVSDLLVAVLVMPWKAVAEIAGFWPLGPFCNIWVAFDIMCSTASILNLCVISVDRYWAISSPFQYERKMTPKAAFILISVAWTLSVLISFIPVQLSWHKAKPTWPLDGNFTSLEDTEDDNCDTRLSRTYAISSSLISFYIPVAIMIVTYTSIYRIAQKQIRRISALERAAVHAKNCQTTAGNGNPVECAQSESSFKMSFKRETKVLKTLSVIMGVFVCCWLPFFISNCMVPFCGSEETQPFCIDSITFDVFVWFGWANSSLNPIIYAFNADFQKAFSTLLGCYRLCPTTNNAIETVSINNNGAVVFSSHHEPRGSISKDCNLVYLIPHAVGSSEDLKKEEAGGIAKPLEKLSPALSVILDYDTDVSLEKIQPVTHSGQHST

D(2) dopamine receptor [2] = target: T2, D(2) dopamine receptor (Rattus norvegicus, UniProt P61169); assay: Concentration required to inhibit 50% dopamine receptor D2 in a cell free homogenate of intermediate lobe of pituitary gland; assay type: functional
T2 sequence (P61169 whole entry): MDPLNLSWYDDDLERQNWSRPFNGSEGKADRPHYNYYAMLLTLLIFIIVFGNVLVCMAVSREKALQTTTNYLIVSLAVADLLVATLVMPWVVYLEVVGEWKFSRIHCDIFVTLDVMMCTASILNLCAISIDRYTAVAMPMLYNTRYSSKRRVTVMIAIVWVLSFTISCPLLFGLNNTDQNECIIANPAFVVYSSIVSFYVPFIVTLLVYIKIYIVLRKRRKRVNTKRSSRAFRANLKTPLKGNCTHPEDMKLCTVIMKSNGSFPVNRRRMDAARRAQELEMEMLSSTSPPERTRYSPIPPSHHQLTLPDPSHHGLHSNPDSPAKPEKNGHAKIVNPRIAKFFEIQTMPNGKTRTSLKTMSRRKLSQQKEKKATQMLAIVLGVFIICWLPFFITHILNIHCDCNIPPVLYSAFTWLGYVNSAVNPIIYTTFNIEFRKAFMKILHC

D(2) dopamine receptor [3] = target: T2, D(2) dopamine receptor; assay: Binding affinity using [3H]-spiperone radioligand competitive binding assay against dopamine receptor D2
Procedure, shortened: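 Rat striatal membranes in Tris pH 7.4 buffer with salts and ascorbate. [3H]spiperone at 300 pM final; nonspecific binding with 10 μM YM-09151-2. Incubated 20 min at 37 °C, then filtered. Ki derived from IC50 by Cheng-Prusoff.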

[4] = Intrinsic activity relative to dopamine at D-2 receptor.; assay type: functional
[5] = tested on: D1 dopamine receptor (Cyprinus carpio); assay: Intrinsic activity measured relative to dopamine on D1C(R) receptor
D(1A) dopamine receptor [6] = target: T1, D(1A) dopamine receptor; assay: Inhibition of Dopamine receptor D1 activity by functional cyclase assay using cell free homogenate of rat striatum; assay type: tissue-based
Procedure, shortened: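 Adenylate cyclase stimulation in cell-free homogenate of rat striatum. EC50 is the concentration giving half-maximal stimulation of cAMP production.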

[7] = target: D(1A) dopamine receptor (Rattus norvegicus) (UniProt P18901); assay: Intrinsic activity was measured in relative to dopamine on D1C(S) receptor
Chain of D(1A) dopamine receptor (Rattus norvegicus) (P18901 whole entry, looked up): as the sequence (P18901 whole entry) above

Rattus norvegicus [8] = assay: Rat rotation experiments were conducted to evaluate rational behavior of the rats by administering at a dose of 30 umol/kg subcutaneously; assay type: functional
Procedure, shortened: (§1)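 Rats with unilateral 6-hydroxydopamine lesions of the nigrostriatal bundle. Compound given subcutaneously or orally at the stated dose. Net contralateral rotations counted over 2 h after dosing and reported as mean ± SEM; negative values indicate ipsilateral turning.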

Rattus norvegicus [9] = assay: Rat rotation experiments were conducted to evaluate rational behavior of the rats by administering at a dose of 15 umol/kg subcutaneously; assay type: functional; procedure, shortened: as §1
Rattus norvegicus [10] = assay: Rat rotation experiments were conducted to evaluate rational behavior of the rats by administering at a dose of 260 umol/kg subcutaneously; assay type: functional; procedure, shortened: as §1
Rattus norvegicus [11] = assay: Rat rotation experiments were conducted to evaluate rational behavior of the rats by administering at a dose of 65 umol/Kg subcutaneously; assay type: functional; procedure, shortened: as §1
Rattus norvegicus [12] = assay: Rat rotation experiments were conducted to evaluate rational behavior of the rats by administering at a dose of 130 umol/kg subcutaneously; assay type: functional; procedure, shortened: as §1

SMILES | pKi (D(1A) dopamine receptor [1]) | pEC50 (D(2) dopamine receptor [2]) | pKi (D(2) dopamine receptor [3]) | Intrinsic activity [4] | Intrinsic activity [5] | pEC50 (D(1A) dopamine receptor [6]) | Intrinsic activity [7] | Activity (Rattus norvegicus [8]) | Activity (Rattus norvegicus [9]) | Activity (Rattus norvegicus [10]) | Activity (Rattus norvegicus [11]) | Activity (Rattus norvegicus [12])
CC[C@@H]1Cc2c(ccc(O)c2O)[C@H](CN)O1 | 6.78 | 4.97 | 5.45 | 81% | 89% |  |  |  |  |  |  | 
OCCCNC[C@@H]1OC(C2CCCCC2)Cc2c1ccc(O)c2O (stereo partly drawn) | 5.50 | < 5.00 | 4.91 |  | 58% |  |  |  |  |  |  | 
COc1cccc(C2Cc3c(ccc(O)c3O)[C@H](CN)O2)c1 (stereo partly drawn) | 6.51 | < 5.00 | 6.12 |  | 107% |  |  |  |  |  |  | 
NC[C@@H]1OC(COCc2ccccc2)Cc2c1ccc(O)c2O (stereo partly drawn) | 5.64 | 6.69 | 6.41 | 78% | 107% |  |  |  |  |  |  | 
CCCCCCC1Cc2c(ccc(O)c2O)[C@H](CN)O1 (stereo partly drawn) | 6.15 | 6.11 | 5.26 | 80% | 90% | 7.63 | 84% |  |  |  |  | 
NC[C@@H]1OC(COc2ccccc2)Cc2c1ccc(O)c2O (stereo partly drawn) | 6.43 | < 5.00 | 5.89 |  | 51% | 7.40 | 64% | 514 | 467 |  |  | 
COc1ccc(CC2Cc3c(ccc(O)c3O)[C@H](CN)O2)cc1 (stereo partly drawn) | 5.58 | < 5.00 | 5.57 |  |  |  |  |  |  |  |  | 
CCCCC1Cc2c(ccc(O)c2O)[C@H](CN)O1 (stereo partly drawn) | 6.06 | 6.44 | 6.08 | 80% | 151% |  |  |  |  |  |  | 
Oc1ccc2c(c1O)CC(C1CCCCC1)O[C@H]2CNC1CC1 (stereo partly drawn) | 6.48 | < 5.00 | 6.20 |  | 71% |  |  |  |  |  |  | 
NC[C@@H]1OC(C2CCCCCCC2)Cc2c1ccc(O)c2O (stereo partly drawn) | 7.05 | 6.12 | 6.47 | 70% |  |  |  |  |  |  |  | 
NC[C@@H]1OCCc2c1ccc(O)c2O | 5.99 | 5.55 | 5.34 | 96% |  |  |  |  |  | 584 | 93 | 286
C#CCC1Cc2c(ccc(O)c2O)[C@H](CN)O1 (stereo partly drawn) | 6.39 | 6.54 | 5.97 | 100% |  |  |  |  |  |  |  | 
CC[C@H]1Cc2c(ccc(O)c2O)[C@H](CN)O1 | 5.75 | 5.29 | < 5.00 | 76% | 92% |  |  |  |  |  |  | 
CNC[C@@H]1OC(C2CCCCC2)Cc2c1ccc(O)c2O (stereo partly drawn) | 7.85 | < 5.00 | 6.14 |  |  |  |  |  |  |  |  | 
Oc1ccc2c(c1O)CC(C1CCCCC1)O[C@H]2CNCc1ccccc1 (stereo partly drawn) | < 5.00 | < 5.00 | 5.61 |  |  |  |  |  |  |  |  | 
NC[C@@H]1OC(CCc2ccccc2)Cc2c1ccc(O)c2O (stereo partly drawn) | 6.61 | < 5.00 | 6.17 |  | 76% | 7.72 | 78% |  |  |  |  | 
NC[C@@H]1OC(c2cccc(O)c2)Cc2c1ccc(O)c2O (stereo partly drawn) | 9.31 | 6.72 | 6.23 | 111% |  |  |  |  |  |  |  | 
NC[C@@H]1OC2(CCCCC2)Cc2c1ccc(O)c2O | 6.32 | 5.18 | 5.33 | 56% | 65% |  |  |  |  |  |  | 
NC[C@@H]1OC(C(c2ccccc2)c2ccccc2)Cc2c1ccc(O)c2O (stereo partly drawn) | 6.28 | < 5.00 | 5.58 |  |  |  |  |  |  |  |  | 
NC[C@@H]1OC(Cc2ccccc2)Cc2c1ccc(O)c2O (stereo partly drawn) | 6.35 | < 5.00 | 5.83 |  | 93% |  |  |  |  |  |  | 
NC[C@@H]1OC(C23C[C@H]4C[C@@H](C2)C[C@@H](C3)C4)Cc2c1ccc(O)c2O (stereo partly drawn) |  | < 5.00 |  |  |  |  |  |  |  |  |  | 
C#CCN(C)C[C@@H]1OC(C2CCCCC2)Cc2c1ccc(O)c2O (stereo partly drawn) | 5.60 | < 5.00 | < 5.00 |  |  |  |  |  |  |  |  | 
NC[C@@H]1OC(c2ccc(I)cc2)Cc2c1ccc(O)c2O (stereo partly drawn) | 7.86 | < 5.00 | 5.98 |  | 161% |  |  |  |  |  |  | 
C=CCN(C)C[C@@H]1OC(C2CCCCC2)Cc2c1ccc(O)c2O (stereo partly drawn) | 5.50 | < 5.00 | 5.59 |  |  |  |  |  |  |  |  | 
C#CCNC[C@@H]1OC(C2CCCCC2)Cc2c1ccc(O)c2O (stereo partly drawn) | 5.33 | < 5.00 | 4.94 |  | 87% |  |  |  |  |  |  | 
NC[C@@H]1OC(CC2CCCC2)Cc2c1ccc(O)c2O (stereo partly drawn) | 7.52 | 6.37 | 6.11 | 76% | 124% |  |  |  |  |  |  | 
NC[C@@H]1OC(c2ccc(Br)cc2)Cc2c1ccc(O)c2O (stereo partly drawn) | 7.28 | 6.45 | 5.68 | 94% | 106% |  |  |  |  |  |  | 
